# KCNK9 inh: inhibitors of human KCNK9 two-pore domain potassium channel; actives 1.2% (n = 310,000); HEK293 KCNK9, FluxOR thallium flux fluorescence; active compounds read low; B-score at 10 µM; Q9NPC2;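 active = ratio B-score over 3 SD below the library mean, with starting fluorescence within 5 SD of its mean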;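 note: negative B-score means less thallium flux so channel inhibition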
# KCNQ1 act: potentiators or activators of human KCNQ1 potassium channel | P51787 | CHO-K1 KCNQ1, thallium flux FluxOR fluorescence; active compounds read high | AID 2648 | actives 0.35% (n = 310,000) | B-score at 10 µM;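 active = fluorescence ratio B-score, a plate-corrected score, at least three library SD, with initial intensity B-score within 5 SD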
# Target sequence (P51787 whole entry, looked up): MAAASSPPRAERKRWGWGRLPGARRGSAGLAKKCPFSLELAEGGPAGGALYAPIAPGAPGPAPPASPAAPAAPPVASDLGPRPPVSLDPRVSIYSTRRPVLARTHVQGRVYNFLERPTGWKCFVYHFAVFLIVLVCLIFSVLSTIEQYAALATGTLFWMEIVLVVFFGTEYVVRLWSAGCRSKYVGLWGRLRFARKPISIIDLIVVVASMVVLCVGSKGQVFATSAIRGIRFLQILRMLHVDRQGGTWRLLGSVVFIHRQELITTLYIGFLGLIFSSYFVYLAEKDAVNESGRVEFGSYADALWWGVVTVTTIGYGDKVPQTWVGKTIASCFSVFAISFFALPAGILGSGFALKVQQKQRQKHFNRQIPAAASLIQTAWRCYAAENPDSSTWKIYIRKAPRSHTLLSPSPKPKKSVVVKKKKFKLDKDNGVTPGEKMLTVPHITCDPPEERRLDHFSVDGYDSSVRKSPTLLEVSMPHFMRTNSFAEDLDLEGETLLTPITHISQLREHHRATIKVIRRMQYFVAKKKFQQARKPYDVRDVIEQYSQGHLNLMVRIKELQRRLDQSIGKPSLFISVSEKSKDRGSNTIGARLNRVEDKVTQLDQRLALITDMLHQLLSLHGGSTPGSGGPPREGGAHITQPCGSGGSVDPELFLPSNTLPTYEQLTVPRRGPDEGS
#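 Assay system: CHO-K1 cells stably expressing KCNQ1. Medium: assay buffer for compound exposure, DMSO matched across wells. Timing: 37 °C overnight plating, 90-min dark dye load, 20-min compound pretreatment. Signal: kinetic FluxOR fluorescence, 10 s baseline plus 110 s post-stimulus.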
# KCNQ1 block: inhibitors of human KCNQ1 potassium channel; P51787; CHO-K1 KCNQ1, FluxOR thallium flux fluorescence; active compounds read high; B-score at 10 µM; actives 1.3% (n = 310,000); AID 2642;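 active = compounds whose thallium flux B-score, printed positive for inhibition, exceeds three library SD while starting fluorescence stays within three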;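 note: channel opened by potassium depolarization with thallium stimulus after 20 min compound exposure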
# hERG rescue: compounds protecting human hERG from proarrhythmic drug block. Q12809. CHO-hERG, FluxOR thallium flux, dofetilide IC70 present. activation (rescue from dofetilide block), less the hit threshold, % at 10 µM. actives 0.51% (n = 310,000). AID 1511;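 active = activation above the mean of controls blocked by dofetilide plus 5 SD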;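 note: thallium influx through hERG after potassium depolarization seen as dye fluorescence rise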
# Kir21 block: blocks the mouse Kir2.1 inward-rectifier potassium channel; P35561; HEK293-Kir2.1, FluxOR thallium flux fluorescence; active compounds read low; B-score at 10 µM; actives 0.85% (n = 310,000); AID 1672;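 active = fluorescence ratio B-score at or below minus 3 SD of library scores, with starting-brightness B-score within 2 SD, cut at about -4.2 in these data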;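 note: channel flux triggered by added potassium and thallium sulfate stimulus; B-score of peak minus minimum fluorescence over baseline after thallium stimulus; more negative B-score means stronger Kir2.1 block with less thallium influx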
# KCNK3 block: human KCNK3 channel inhibition, primary screen. O14649. CHO-KCNK3 thallium flux, FluxOR fluorescence; active compounds read low. B-score at 10 µM. actives 0.84% (n = 340,000). AID 602410;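 active = B-score under library mean minus 4 SD, starting fluorescence ratio at most library mean plus 5 SD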;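 note: more negative B-score means stronger inhibition of thallium flux through KCNK3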
# KCNK9 block conf: human KCNK9 inhibitor confirmation. shares compounds with KCNK9 inh. HEK293 KCNK9 cells, FluxOR thallium flux fluorescence. inhibition, % at 10 µM. actives 43% (n = 4,900);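 active = thallium signal inhibited by more than 5 SD of the compound-free buffer control wells, on both duplicate plates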;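 note: 0% = assay buffer control wells without compound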
# Kir21 sel: mouse Kir2.1 off-target activity of KCNK9 modulators | shares compounds with KCNK9 inh | Kir2.1 cells, FluxOR thallium flux fluorescence | inhibition, % at 10 µM | actives 4% (n = 4,900) | AID 492993;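 active = thallium signal drop more than 5 SD beyond the mean of the no-compound control wells, seen in both duplicate plates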;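 note: signal is fluorescence rise after thallium addition divided by baseline fluorescence; plate controls were assay buffer only for no effect and full block by chlorpromazine control for full effect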
# HEK293 Tl ctr: non-induced cell nonspecific activity of KCNK9 modulators; shares compounds with KCNK9 inh; non-induced KCNK9-HEK293, FluxOR thallium flux; inhibition, % at 10 µM; actives 40% (n = 4,900); AID 492997;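 active = thallium signal drop beyond 5 SD of the untreated control mean, on both duplicate plates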;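 note: plate controls were buffer only IC0 wells for no effect and SID17386958 at its maximal inhibitory level for full effect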
# Active calls of the source: *; i = inactive; . = no result given. Compounds with a hit are over-represented: about 3.7% of the library has one in this group of screens.
SMILES,KCNK9 inh,KCNQ1 act,KCNQ1 block,hERG rescue,Kir21 block,KCNK3 block,KCNK9 block conf,Kir21 sel,HEK293 Tl ctr
Cc1cccc(NC(=O)C2(c3ccc([N+](=O)[O-])cc3)CCCC2)c1,i,i,6*,-8,-2.6,i,i,i,i
CC(C)[C@H]1CN=C2N(CCNC(=O)CCC3CCCCC3)[C@H](Cc3ccc(O)cc3)CN21,i,i,i,-4,1.2,i,.,.,.
CC1=NNC(=O)C1Cc1ccc(F)cc1 (stereo not drawn),i,i,i,-4,0.01,i,.,.,.
CCOc1ccc(OCC(=O)OC(C)C(=O)NC2CCCC2)cc1 (stereo not drawn),.,.,.,.,.,i,.,.,.
COc1ccc(S(=O)(=O)NCc2cccnc2)cc1NC(=O)c1ccccc1C,.,.,.,.,.,i,.,.,.
CN1c2ccccc2-c2nc3ccccc3n2C1c1ccncc1 (stereo not drawn),i,i,i,-7,0.03,i,.,.,.
CCOc1ccccc1C(=O)Nc1cccc2ccccc12,i,i,i,-2,1.5,i,.,.,.
Cc1cc(N2CCCCC2)n2ncc(-c3ccc(Cl)cc3)c2n1,-11*,i,i,-12,0.6,i,54%*,i,36%*
CC(=O)Nc1nc(-c2cccs2)cs1,i,i,i,-7,-0.01,i,.,.,.
O=C(NCc1ccccn1)C(=O)N/N=C/c1ccc2c(c1)OCO2,i,i,i,-6,-0.42,i,.,.,.
O=C(c1ccc(C(F)(F)F)cc1)C1CCCN(Cc2cccn2-c2ncccn2)C1 (stereo not drawn),i,i,i,-16,1.6,i,i,i,i
COc1ccc(Cl)cc1N(C(=O)c1ccco1)C(C(=O)NC1CCCC1)c1ccco1 (stereo not drawn),i,i,i,-4,-1.3,i,.,.,.
O=C(OCc1ccc(Cl)cc1)c1cccnc1Cl,i,i,i,-3,0.73,i,.,.,.
CCc1ccc(Oc2cc(Cl)nc(N)n2)cc1,i,i,i,-5,0.52,i,.,.,.
O=C(Nc1ccccc1N1CCOCC1)c1cccc2c(Br)cccc12,i,i,i,-2,-2.5,i,i,i,i
CCc1nc2ccc(C(=O)N3CCN(c4ccccc4F)CC3)cc2nc1CC,i,i,i,-11,-1.5,i,.,.,.
Cc1csc(NC(=O)CSc2nc3ccccc3c3c2CCCC3)n1,i,i,i,-1,1.6,i,i,i,i
C=CCOCCn1[nH]c2ccccc2c1=O,.,.,.,.,.,i,.,.,.
COc1ccc(/C=C/c2nc3ccccc3n2Cc2ccc(OC)c(OC)c2)cc1,-8.1*,i,i,-3,-2.2,i,58%*,i,33%*
CCC(C)Sc1cccc(-c2nc3ccc(Cl)cn3c2NCc2ccccc2)c1 (stereo not drawn),i,i,i,-24,-0.36,i,.,.,.
Cc1ccc(C)n1-c1nn(S(=O)(=O)c2cccc(C(F)(F)F)c2)c2cccc(F)c12,-14*,i,i,0,0.4,i,60%*,i,30%*
COc1cc(OC)c2c(c1O)OC(c1ccccc1)CC2=O (stereo not drawn),i,i,i,-6,-1.1,i,.,.,.
Cc1cc(C)c(C(=O)C(C)OC(=O)c2ccc(Cl)nc2)cc1C (stereo not drawn),i,i,i,-9,0.44,i,i,i,i
Cc1ccc(C2(c3noc(CN4CCC(c5ccncc5)CC4)n3)CCCC2)cc1,i,i,i,-22,0,i,i,i,i
OC(COC(c1ccccc1)c1ccccc1)CN1CCN(c2cccc(Cl)c2)CC1 (stereo not drawn),i,i,i,-12,0.65,i,i,i,i
SMILES,KCNK9 inh,KCNQ1 act,KCNQ1 block,hERG rescue,Kir21 block,KCNK3 block,KCNK9 block conf,Kir21 sel,HEK293 Tl ctr
CCCCN(C(=O)Cc1ccc(S(=O)(=O)N2CCOCC2)s1)c1ccccc1,i,i,i,-7,-0.4,i,i,i,i
Cc1cc(C)cc(-n2cc[nH]c2=S)c1,i,i,i,0,0.49,i,.,.,.
Cn1c(N)c(C(=O)CSc2n[nH]c(N)n2)c(=O)n(C)c1=O,.,.,.,.,.,i,.,.,.
COc1cccc(CSc2nnc(C(F)(F)F)n2Cc2ccc(F)cc2)c1,i,i,i,-10,-4,i,.,.,.
CCc1ccc(CNC(=O)C2CCCN(S(=O)(=O)N3CC(C)CC(C)C3)C2)cc1 (stereo not drawn),-8.2*,i,i,-7,0.8,i,38%*,i,i
Cc1ccc(C)c(OCc2cc(C(=O)N3CCN(c4ccccc4C)CC3C)no2)c1 (stereo not drawn),i,i,i,-8,0.05,i,.,.,.
COc1ccc(NC(C)=O)cc1S(=O)(=O)N1CCn2cccc2C1C (stereo not drawn),.,.,.,.,.,i,.,.,.
Cc1sc(Cc2nc(O)cs2)nc1-c1ccccc1,i,i,i,-9,-1,i,.,.,.
CS(=O)(=O)Nc1ccc(C2=NN(S(=O)(=O)c3ccc(F)cc3)C(c3ccco3)C2)cc1 (stereo not drawn),-10*,i,i,-13,-2,i,38%*,i,i
O=C(CSc1nnc(CCc2ccccc2)n1-c1ccc(Cl)cc1)NCc1ccccc1,i,i,i,-4,-3.4,i,.,.,.
N#Cc1ccc(C(=O)Nc2nc(SCc3ccc(Cl)cc3)n[nH]2)cc1,i,i,i,-8,1.2,i,.,.,.
CC(C)N(C(C)C)S(=O)(=O)c1ccc(N2CCc3ccccc3C2)nc1,i,i,i,-10,2.1,i,i,i,i
